Measurements: paper PMC7049346 (Haematologica, 2019)

Assays:
PDE1C = PDE1C (Homo sapiens, UniProt Q14123); assay: PDE enzyme inhibition, radiometric assay; type: biochemical
Procedure, shortened: (§1)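 Recombinant human PDE enzymes (33 in the panel) were incubated in vitro with increasing concentrations of the test compound. Enzyme activity was measured radiometrically and IC50 values derived.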

PDE2A3 = PDE2A3 (Homo sapiens, UniProt O00408); assay: PDE enzyme inhibition, radiometric assay; type: biochemical
Procedure, shortened: as §1

PDE3A = PDE3A (Homo sapiens, UniProt Q14432); assay: PDE enzyme inhibition, radiometric assay; type: biochemical
Procedure, shortened: as §1

PDE3B = PDE3B (Homo sapiens, UniProt Q13370); assay: PDE enzyme inhibition, radiometric assay; type: biochemical
Procedure, shortened: as §1

PDE4A1 = PDE4A1 (Homo sapiens, UniProt P27815); assay: PDE enzyme inhibition, radiometric assay; type: biochemical
Procedure, shortened: as §1

PDE4A4 = PDE4A4 (Homo sapiens, UniProt P27815); assay: PDE enzyme inhibition, radiometric assay; type: biochemical
Chain of PDE4A4 (P27815 whole entry): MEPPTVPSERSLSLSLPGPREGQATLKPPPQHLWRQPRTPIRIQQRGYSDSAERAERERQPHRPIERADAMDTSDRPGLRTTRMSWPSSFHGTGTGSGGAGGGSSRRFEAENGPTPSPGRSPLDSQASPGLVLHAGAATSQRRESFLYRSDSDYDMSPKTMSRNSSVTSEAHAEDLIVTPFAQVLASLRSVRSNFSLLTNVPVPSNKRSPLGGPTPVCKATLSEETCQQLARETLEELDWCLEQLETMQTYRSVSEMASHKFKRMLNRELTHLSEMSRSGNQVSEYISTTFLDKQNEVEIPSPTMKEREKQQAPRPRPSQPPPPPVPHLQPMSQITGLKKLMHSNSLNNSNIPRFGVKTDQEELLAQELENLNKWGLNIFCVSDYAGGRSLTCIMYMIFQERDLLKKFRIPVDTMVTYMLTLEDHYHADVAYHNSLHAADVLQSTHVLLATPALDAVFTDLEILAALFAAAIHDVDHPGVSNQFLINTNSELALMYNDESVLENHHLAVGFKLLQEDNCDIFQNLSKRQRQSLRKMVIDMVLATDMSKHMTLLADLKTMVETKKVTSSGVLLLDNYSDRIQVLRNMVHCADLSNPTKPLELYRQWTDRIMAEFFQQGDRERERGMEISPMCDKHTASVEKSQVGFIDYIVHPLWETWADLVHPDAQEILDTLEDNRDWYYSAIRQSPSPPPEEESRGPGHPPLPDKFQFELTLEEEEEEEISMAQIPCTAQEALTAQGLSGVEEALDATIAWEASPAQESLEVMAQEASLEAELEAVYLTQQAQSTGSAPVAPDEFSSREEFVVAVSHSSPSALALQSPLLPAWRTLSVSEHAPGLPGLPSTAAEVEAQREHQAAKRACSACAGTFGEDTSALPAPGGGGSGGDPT
Procedure, shortened: as §1

PDE4B1 = PDE4B1 (Homo sapiens, UniProt Q07343); assay: PDE enzyme inhibition, radiometric assay; type: biochemical
Procedure, shortened: as §1

PDE4B2 = PDE4B2 (Homo sapiens, UniProt Q07343); assay: PDE enzyme inhibition, radiometric assay; type: biochemical
Procedure, shortened: as §1

PDE4B3 = PDE4B3 (Homo sapiens, UniProt Q07343); assay: PDE enzyme inhibition, radiometric assay; type: biochemical
Procedure, shortened: as §1

PDE4D1 = PDE4D1 (Homo sapiens, UniProt Q08499); assay: PDE enzyme inhibition, radiometric assay; type: biochemical
Chain of PDE4D1 (Q08499 1-584 isoform Q08499-4): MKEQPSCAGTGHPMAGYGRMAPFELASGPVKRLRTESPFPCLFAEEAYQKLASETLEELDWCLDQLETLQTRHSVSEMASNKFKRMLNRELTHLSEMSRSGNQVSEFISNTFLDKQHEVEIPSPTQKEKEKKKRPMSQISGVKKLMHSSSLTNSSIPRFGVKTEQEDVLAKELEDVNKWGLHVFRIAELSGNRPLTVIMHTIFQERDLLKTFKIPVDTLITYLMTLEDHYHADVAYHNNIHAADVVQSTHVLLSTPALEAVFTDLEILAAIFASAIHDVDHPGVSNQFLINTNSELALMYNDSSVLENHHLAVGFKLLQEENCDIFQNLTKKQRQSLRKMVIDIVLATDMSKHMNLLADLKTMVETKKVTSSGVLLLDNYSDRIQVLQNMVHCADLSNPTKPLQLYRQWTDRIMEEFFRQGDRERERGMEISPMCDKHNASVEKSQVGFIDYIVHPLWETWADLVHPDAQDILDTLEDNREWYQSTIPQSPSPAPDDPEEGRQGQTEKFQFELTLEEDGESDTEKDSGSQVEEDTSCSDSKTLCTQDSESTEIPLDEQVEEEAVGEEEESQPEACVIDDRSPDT
Procedure, shortened: as §1

PDE4D2 = PDE4D2 (Homo sapiens, UniProt Q08499); assay: PDE enzyme inhibition, radiometric assay; type: biochemical
Chain of PDE4D2 (Q08499 303-809): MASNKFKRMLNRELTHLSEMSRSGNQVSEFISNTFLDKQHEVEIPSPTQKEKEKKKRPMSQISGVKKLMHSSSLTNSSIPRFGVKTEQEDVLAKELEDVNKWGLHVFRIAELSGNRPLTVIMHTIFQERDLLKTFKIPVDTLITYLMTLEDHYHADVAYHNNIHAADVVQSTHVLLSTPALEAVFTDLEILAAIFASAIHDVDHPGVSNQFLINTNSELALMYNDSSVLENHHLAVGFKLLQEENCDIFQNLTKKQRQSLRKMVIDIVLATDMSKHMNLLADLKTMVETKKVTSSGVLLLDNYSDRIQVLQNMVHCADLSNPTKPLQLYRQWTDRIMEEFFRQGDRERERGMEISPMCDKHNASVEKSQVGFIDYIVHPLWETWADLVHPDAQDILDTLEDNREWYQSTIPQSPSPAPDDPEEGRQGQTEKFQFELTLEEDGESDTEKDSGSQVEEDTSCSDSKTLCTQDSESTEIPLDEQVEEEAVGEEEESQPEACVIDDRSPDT
Procedure, shortened: as §1

PDE4D3 = PDE4D3 (Homo sapiens, UniProt Q08499); assay: PDE enzyme inhibition, radiometric assay; type: biochemical
Procedure, shortened: as §1

PDE4D4 = PDE4D4 (Homo sapiens, UniProt Q08499); assay: PDE enzyme inhibition, radiometric assay; type: biochemical
Chain of PDE4D4 (Q08499 whole entry): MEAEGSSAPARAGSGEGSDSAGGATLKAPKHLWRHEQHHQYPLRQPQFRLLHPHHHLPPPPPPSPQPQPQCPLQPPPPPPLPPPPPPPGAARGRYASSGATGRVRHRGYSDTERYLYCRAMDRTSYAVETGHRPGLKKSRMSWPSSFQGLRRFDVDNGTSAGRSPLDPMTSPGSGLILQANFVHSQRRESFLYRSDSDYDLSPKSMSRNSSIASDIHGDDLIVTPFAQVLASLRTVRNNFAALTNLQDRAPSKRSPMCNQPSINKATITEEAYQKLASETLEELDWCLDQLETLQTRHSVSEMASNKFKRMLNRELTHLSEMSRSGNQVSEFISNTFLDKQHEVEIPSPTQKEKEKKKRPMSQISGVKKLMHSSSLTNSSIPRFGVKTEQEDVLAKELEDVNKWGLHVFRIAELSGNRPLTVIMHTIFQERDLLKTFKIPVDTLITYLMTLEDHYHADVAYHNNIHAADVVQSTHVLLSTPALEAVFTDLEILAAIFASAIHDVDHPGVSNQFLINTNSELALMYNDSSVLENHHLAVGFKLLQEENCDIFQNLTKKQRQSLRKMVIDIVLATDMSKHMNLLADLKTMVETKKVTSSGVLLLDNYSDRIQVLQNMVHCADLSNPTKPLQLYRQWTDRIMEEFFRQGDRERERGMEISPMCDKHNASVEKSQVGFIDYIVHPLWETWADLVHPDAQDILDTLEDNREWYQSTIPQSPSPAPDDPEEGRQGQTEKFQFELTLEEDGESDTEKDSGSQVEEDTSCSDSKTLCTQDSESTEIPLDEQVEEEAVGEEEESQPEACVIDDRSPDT
Procedure, shortened: as §1

PDE4D5 = PDE4D5 (Homo sapiens, UniProt Q08499); assay: PDE enzyme inhibition, radiometric assay; type: biochemical
Chain of PDE4D5 (Q08499 1-745 isoform Q08499-6): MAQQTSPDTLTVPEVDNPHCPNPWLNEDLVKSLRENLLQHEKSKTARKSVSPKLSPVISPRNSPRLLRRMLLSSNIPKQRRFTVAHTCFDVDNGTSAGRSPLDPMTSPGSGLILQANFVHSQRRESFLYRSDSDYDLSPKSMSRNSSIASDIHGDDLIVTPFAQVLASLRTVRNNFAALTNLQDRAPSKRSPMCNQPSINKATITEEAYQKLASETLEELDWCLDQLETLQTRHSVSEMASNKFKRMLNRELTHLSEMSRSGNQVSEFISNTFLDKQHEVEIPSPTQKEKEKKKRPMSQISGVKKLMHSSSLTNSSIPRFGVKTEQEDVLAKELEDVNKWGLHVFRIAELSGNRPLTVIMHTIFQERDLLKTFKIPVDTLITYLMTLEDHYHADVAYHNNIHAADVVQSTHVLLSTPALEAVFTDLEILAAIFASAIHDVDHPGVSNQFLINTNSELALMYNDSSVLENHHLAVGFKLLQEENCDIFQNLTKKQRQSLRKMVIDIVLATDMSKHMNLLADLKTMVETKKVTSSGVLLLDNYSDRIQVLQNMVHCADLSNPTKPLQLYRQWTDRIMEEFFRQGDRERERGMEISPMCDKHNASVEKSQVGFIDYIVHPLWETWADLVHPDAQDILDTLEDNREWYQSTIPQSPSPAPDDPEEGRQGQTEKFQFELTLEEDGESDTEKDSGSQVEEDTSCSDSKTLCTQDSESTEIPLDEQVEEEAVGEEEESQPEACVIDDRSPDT
Procedure, shortened: as §1

PDE5A1 = PDE5A1 (Homo sapiens, UniProt O76074); assay: PDE enzyme inhibition, radiometric assay; type: biochemical
Procedure, shortened: as §1

PDE5A2 = PDE5A2 (Homo sapiens, UniProt O76074); assay: PDE enzyme inhibition, radiometric assay; type: biochemical
Procedure, shortened: as §1

PDE5A3 = PDE5A3 (Homo sapiens, UniProt O76074); assay: PDE enzyme inhibition, radiometric assay; type: biochemical
Procedure, shortened: as §1

PDE6AB = PDE6AB (Homo sapiens, UniProt P16499+P35913); assay: PDE enzyme inhibition, radiometric assay; type: biochemical
Procedure, shortened: as §1

PDE6C = PDE6C (Homo sapiens, UniProt P51160); assay: PDE enzyme inhibition, radiometric assay; type: biochemical
Procedure, shortened: as §1

PDE7A = PDE7A (Homo sapiens, UniProt Q13946); assay: PDE enzyme inhibition, radiometric assay; type: biochemical
Procedure, shortened: as §1

PDE7B = PDE7B (Homo sapiens, UniProt Q9NP56); assay: PDE enzyme inhibition, radiometric assay; type: biochemical
Procedure, shortened: as §1

PDE8A1 = PDE8A1 (Homo sapiens, UniProt O60658); assay: PDE enzyme inhibition, radiometric assay; type: biochemical
Chain of PDE8A1 (O60658 whole entry): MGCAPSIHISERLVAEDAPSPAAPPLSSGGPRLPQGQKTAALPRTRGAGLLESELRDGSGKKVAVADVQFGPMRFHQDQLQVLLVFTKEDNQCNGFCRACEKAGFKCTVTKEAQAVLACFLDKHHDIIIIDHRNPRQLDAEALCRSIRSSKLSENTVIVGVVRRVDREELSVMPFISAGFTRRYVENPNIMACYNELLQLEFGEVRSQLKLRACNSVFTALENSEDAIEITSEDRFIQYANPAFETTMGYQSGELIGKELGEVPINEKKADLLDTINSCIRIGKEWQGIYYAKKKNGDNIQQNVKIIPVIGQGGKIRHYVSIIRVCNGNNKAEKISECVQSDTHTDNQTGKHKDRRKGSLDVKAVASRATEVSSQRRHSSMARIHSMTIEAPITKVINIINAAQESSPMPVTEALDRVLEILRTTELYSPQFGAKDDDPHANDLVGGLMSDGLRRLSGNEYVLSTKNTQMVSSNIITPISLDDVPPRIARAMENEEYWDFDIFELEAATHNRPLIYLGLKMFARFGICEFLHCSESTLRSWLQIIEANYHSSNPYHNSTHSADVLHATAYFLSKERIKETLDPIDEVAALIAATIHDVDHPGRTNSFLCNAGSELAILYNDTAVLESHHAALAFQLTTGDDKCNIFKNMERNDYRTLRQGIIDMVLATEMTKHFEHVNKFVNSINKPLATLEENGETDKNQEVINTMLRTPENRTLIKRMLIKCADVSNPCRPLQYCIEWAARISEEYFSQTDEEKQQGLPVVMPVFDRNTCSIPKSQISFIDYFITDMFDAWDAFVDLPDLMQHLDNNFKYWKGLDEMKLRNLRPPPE
Procedure, shortened: as §1

PDE8B = PDE8B (Homo sapiens, UniProt O95263); assay: PDE enzyme inhibition, radiometric assay; type: biochemical
Procedure, shortened: as §1

PDE10A2 = PDE10A2 (Homo sapiens, UniProt Q9Y233); assay: PDE enzyme inhibition, radiometric assay; type: biochemical
Procedure, shortened: as §1

PDE11A1 = PDE11A1 (Homo sapiens, UniProt Q9HCR9); assay: PDE enzyme inhibition, radiometric assay; type: biochemical
Procedure, shortened: as §1

K562 cells [1] = assay: cGMP induction in K562 cells; type: cell-based, human; settings: 6 h
Procedure, shortened: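 Actively growing K562 cells were treated for 6 h with increasing concentrations of the test compound or hydroxyurea. cGMP was measured by non-radioactive enzyme immunoassay using the acetylation protocol, and protein by BCA assay. Data are means±Standard Errors.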

K562 cells [2] = assay: HbF induction in K562 cells; type: cell-based, human; settings: 72 h
UT-7 cells = assay: HbF induction in UT-7 cells; type: cell-based, human; settings: GM-CSF dependent erythroid line UT-7; data not shown
HbSS-Townes mice = assay: HbSS-Townes vaso-occlusive crisis model; type: in vivo
[3] = test system: erythroid cells from CD34+ progenitors of SCD patients; assay: HbF induction in SCD patient-derived erythroblasts; type: cell-based, human; settings: 10 μM IMR-687, five days, n=9, P<0.01
Procedure, shortened: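 CD34⁺ progenitors came from the blood or bone marrow of nine SCD donors. Cells grew seven days with 15% BIT 9500, 2 mM L-glutamine, IL-3 (10 ng/mL), IL-6 and SCF (100 ng/mL). CD36⁺ cells were then isolated and grown five days with SCF, IL-3 and EPO (2 UI/mL) plus DMSO, 30 μM hydroxyurea or 10 μM test compound. HbF⁺ cells (%) and HbF MFI were read by PE-anti-HbF FACS, gated LiveDead⁻/GPA⁺/Band3⁺.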

mice = assay: Classical fear conditioning model of learning and memory; type: in vivo; settings: similar dose of both PDE9i
dogs = assay: Long-term toxicology study in dogs; type: in vivo
rodents = assay: Fertility and fetal development in rodents; type: in vivo
[4] = Locomotor activity and behavioral responses in toxicology studies; type: in vivo; settings: data not shown

Chain of PDE1C (Q14123 whole entry): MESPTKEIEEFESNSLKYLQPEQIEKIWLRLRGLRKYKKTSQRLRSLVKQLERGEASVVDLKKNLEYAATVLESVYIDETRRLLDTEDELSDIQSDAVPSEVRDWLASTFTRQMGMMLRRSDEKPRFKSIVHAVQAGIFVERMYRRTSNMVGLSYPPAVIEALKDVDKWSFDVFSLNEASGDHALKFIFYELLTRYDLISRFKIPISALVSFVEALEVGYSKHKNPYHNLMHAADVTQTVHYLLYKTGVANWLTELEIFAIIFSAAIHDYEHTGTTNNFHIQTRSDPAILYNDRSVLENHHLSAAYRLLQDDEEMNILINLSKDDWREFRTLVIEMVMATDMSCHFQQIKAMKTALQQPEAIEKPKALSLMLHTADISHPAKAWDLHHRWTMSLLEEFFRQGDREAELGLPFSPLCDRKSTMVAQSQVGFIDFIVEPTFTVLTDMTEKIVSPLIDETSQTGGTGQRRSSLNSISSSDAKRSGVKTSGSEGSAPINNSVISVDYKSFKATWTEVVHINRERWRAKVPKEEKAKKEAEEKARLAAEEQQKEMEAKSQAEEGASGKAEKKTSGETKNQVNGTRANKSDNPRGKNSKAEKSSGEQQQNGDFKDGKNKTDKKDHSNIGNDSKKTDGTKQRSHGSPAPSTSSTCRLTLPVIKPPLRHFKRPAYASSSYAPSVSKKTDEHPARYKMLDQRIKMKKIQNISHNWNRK

In the case of C[C@@H]1CN(Cc2ncccn2)C[C@H]1c1cn2c(C3CCOCC3)ncc2c(=O)[nH]1 [IMR-687], the IC50 (PDE1C) is reported as 12.2 µM, the IC50 (PDE2A3) is reported as over 100 µM and the IC50 (PDE3A) is reported as over 100 µM. It also gave an IC50 (PDE3B) of over 100 µM, an IC50 (PDE4A1) of over 100 µM and an IC50 (PDE4A4) of over 100 µM. The IC50 (PDE4B1) was over 100 µM, the IC50 (PDE4B2) was over 100 µM and the IC50 (PDE4B3) was over 100 µM. The IC50 (PDE4D1) was over 100 µM, the IC50 (PDE4D2) was over 100 µM and the IC50 (PDE4D3) was over 100 µM. For the same compound, the IC50 (PDE4D4) was over 100 µM, the IC50 (PDE4D5) was over 100 µM and the IC50 (PDE5A1) was over 100 µM. It also gave an IC50 (PDE5A2) of 81.9 µM, an IC50 (PDE5A3) of over 100 µM and an IC50 (PDE6AB) of over 100 µM. It also gave an IC50 (PDE6C) of over 100 µM, an IC50 (PDE7A) of over 100 µM and an IC50 (PDE7B) of over 100 µM. It also gave an IC50 (PDE8A1) of over 100 µM, an IC50 (PDE8B) of over 100 µM and an IC50 (PDE10A2) of over 100 µM. The IC50 (PDE11A1) was over 100 µM, the cGMP induction (K562 cells [1]) was “induced cGMP in a dosedependent manner” and the “HbF induction (ELISA)” value (K562 cells [2]) was “dose-dependently induced more HbF than either BAY73-6691 or BAY 41-2271”. The “HbF induction relative to a dose of HU that demonstrated cytotoxicity” value (K562 cells [2]; 10 μM IMR-687) was 4.6 times, the HbF induction (UT-7 cells) was “Induction of HbF by IMR-687 was observed” and the microvascular stasis (HbSS-Townes mice; 10 mg/kg/day for ten days, 1 h in normoxia, vehicle 33%, P<0.05) was 20%. For the same compound, the microvascular stasis (HbSS-Townes mice; 10 mg/kg/day for ten days, 4 h in normoxia, vehicle 16%, ns) was 14%, the microvascular stasis (HbSS-Townes mice; 30 mg/kg/day for ten days, 4 h in normoxia, vehicle 16%, P<0.01) was 7% and the “percentage of F-cells (HbF positive)” value ([3]; DMSO control 13.3%) was 21.9%. The “intensity of HbF staining (MFI)” value ([3]; control 6073±1217) was 7813±1374, the conditioned fear responses (mice) was “no effect” and the “myelotoxicity, histological examination of bone marrow smears” value (dogs; data not shown) was “did not demonstrate any myelotoxicity”. The “peripheral WBC counts” value (dogs; up to 9 months, oral daily 10, 25, or 50 mg/kg) was “did not result in any reduction in peripheral WBC counts”, the “impact on fertility or fetal development” value (rodents) was “did not impact fertility or fetal development” and the “effect on locomotor activity or behavioral responses” value [4] was “no effect”.
